Assay results as given in ChEMBL document CHEMBL3112527, “Quinoline-pyrimidine hybrids: synthesis, antiplasmodial activity, SAR, and mode of action studies” (J Med Chem, 2014).
Values after ≈ are worked out from the molar mass of the structure shown. Active and inactive are the calls of the source. No cut-off for these calls is given here.

Legend:
DNA = assay: Binding affinity to calf thymus DNA at 5:1 DNA to compound ratio by spectrophotometric analysis; type: nucleic-acid assay; settings: Bos taurus
HeLa = assay: Cytotoxicity against human HeLa cells assessed as growth inhibition by MTT assay; type: cell-based
Human betaherpesvirus 5 [1] = assay: Antiviral activity against Cytomegalovirus Davis infected in HEL cells assessed as inhibition of virus-induced cytopathicity; type: functional, organism-based
[2] = Cytotoxicity against human HeLa cells assessed as alteration of cell morphology by microscopic analysis; type: cell-based; settings: read-out: MIC
How it was run: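 Cells (Vero, HEL, MDCK or HeLa) were exposed to a range of sample concentrations. The value reported is the concentration required to cause a microscopically detectable alteration of normal cell morphology.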

Feline coronavirus = assay: Antiviral activity against Feline coronavirus infected in cat CRFK cells assessed as inhibition of virus-induced cytopathicity; type: functional, organism-based
How it was run: (§1)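 Confluent monolayers (HEL, Vero, HeLa or CrFK, as applicable) were inoculated with 100 CCID50 of virus, with 1 CCID50 being the dose that infects 50% of cultures. Infection ran in the presence of varying compound concentrations. Inhibition of virus-induced cytopathicity was scored against infected cultures left untreated.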

Human alphaherpesvirus 3 = assay: Antiviral activity against Varicella-zoster virus infected in HEL cells assessed as inhibition of virus-induced cytopathicity; type: functional, organism-based
Sindbis virus = assay: Antiviral activity against Sindbis virus infected in African green monkey Vero cells assessed as inhibition of virus-induced cytopathicity; type: functional, organism-based
Felid alphaherpesvirus 1 = assay: Antiviral activity against Feline herpesvirus infected in cat CRFK cells assessed as inhibition of virus-induced cytopathicity; type: functional, organism-based; how it was run: as §1
Influenza A virus H3N2 = assay: Antiviral activity against Influenza A virus H3N2 infected in MDCK cells assessed as inhibition of virus-induced cytopathicity; type: functional, organism-based
How it was run: (§2)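 Confluent monolayers in 96-well plates were inoculated with 100 CCID50 of virus in the presence of varying concentrations of compound. Read-out was inhibition of virus-induced cytopathicity, compared with untreated infected cultures. Cytotoxicity was judged microscopically or by MTT viability staining.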

Human alphaherpesvirus 2 = assay: Antiviral activity against HSV-2 G infected in HEL cells assessed as inhibition of virus-induced cytopathicity; type: functional, organism-based; settings: strain G; how it was run: as §1
Human alphaherpesvirus 1 [3] = assay: Antiviral activity against HSV-1 KOS infected in HEL cells assessed as inhibition of virus-induced cytopathicity; type: functional, organism-based; how it was run: as §1
[4] = Cytotoxicity against cat CRFK cells assessed as cell viability by MTS assay; type: cell-based, Felis catus
How it was run: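 CRFK cells were exposed to varying sample concentrations. Cell viability was measured with the colorimetric formazan-based MTS assay, and the 50% cytotoxic concentration (CC50) was derived from it.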

Human betaherpesvirus 5 [5] = assay: Antiviral activity against Cytomegalovirus AD169 infected in HEL cells assessed as inhibition of virus-induced cytopathicity; type: functional, organism-based
[6] = Aqueous solubility of the compound in PBS buffer at pH 7.4 after 24 hrs by HPLC analysis; type: physicochemical; settings: pH 7.4, 24 h
Influenza A virus = assay: Antiviral activity against influenza A virus H1N1 infected in MDCK cells assessed as inhibition of virus-induced cytopathicity; type: functional, organism-based; how it was run: as §2
Coxsackievirus B4 [7] = assay: Antiviral activity against Coxsackievirus B4 infected in human HeLa cells assessed as inhibition of virus-induced cytopathicity; type: functional, organism-based; how it was run: as §1
Human alphaherpesvirus 1 [8] = assay: Antiviral activity against thymidine kinase-negative acyclovir-resistant HSV-1 KOS infected in HEL cells assessed as inhibition of virus-induced cytopathicity; type: functional, organism-based; how it was run: as §2
[9] = Selectivity index, ratio of CC50 for cat CRFK cells to IC50 for chloroquine-resistant asexual erythrocytic stage of Plasmodium falciparum Dd2; type: functional
How it was run: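 Ratio of CRFK CC50 (μM) to Dd2 IC50 […]. CC50 is the 50% cytotoxic concentration in feline kidney CRFK cells, measured as cell viability by colorimetric formazan-based MTS assay. Dd2 IC50 is from the parasite LDH growth-inhibition assay.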

Coxsackievirus B4 [10] = assay: Antiviral activity against Coxsackievirus B4 infected in African green monkey Vero cells assessed as inhibition of virus-induced cytopathicity; type: functional, organism-based; how it was run: as §1
Plasmodium falciparum [11] = assay: Antiplasmodial activity against chloroquine-resistant asexual erythrocytic stage of Plasmodium falciparum Dd2 assessed as parasite growth inhibition by lactate dehydrogenase assay; type: functional, organism-based
How it was run: (§3)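 Parasite lactate dehydrogenase assay (modified Makler method). Samples held as 20 mg/mL stocks in DMSO, diluted on test day. Full dose-response: starting at 10 μg/mL, 2-fold serial dilution in complete medium over 10 concentrations down to 0.02 μg/mL. Chloroquine, artesunate and MMV390048 served as references. IC50 from nonlinear dose-response curve fitting; mean of three independent experiments.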

[12] = Solubility of the compound in octanol at pH 7.4 by HPLC analysis; type: physicochemical
Plasmodium falciparum [13] = assay: Antiplasmodial activity against chloroquine-sensitive asexual erythrocytic stage of Plasmodium falciparum D10 assessed as parasite growth inhibition by lactate dehydrogenase assay; type: functional, organism-based; how it was run: as §3
Punta Toro virus = assay: Antiviral activity against Punta Toro virus infected in African green monkey Vero cells assessed as inhibition of virus-induced cytopathicity; type: functional, organism-based; how it was run: as §1
[14] = system: Vesicular stomatitis virus; assay: Antiviral activity against Vesicular stomatitis virus infected in HEL cells assessed as inhibition of virus-induced cytopathicity; type: functional, organism-based; how it was run: as §2
Vaccinia virus = assay: Antiviral activity against Vaccinia virus infected in HEL cells assessed as inhibition of virus-induced cytopathicity; type: functional, organism-based; settings: Orthopoxvirus vaccinia; how it was run: as §2
[15] = system: Mammalian orthoreovirus 1; assay: Antiviral activity against Reovirus 1 infected in African green monkey Vero cells assessed as inhibition of virus-induced cytopathicity; type: functional, organism-based; how it was run: as §1
[16] = system: Vesicular stomatitis virus; assay: Antiviral activity against Vesicular stomatitis virus infected in human HeLa cells assessed as inhibition of virus-induced cytopathicity; type: functional, organism-based; how it was run: as §2
[17] = n-octanol-PBS buffer distribution coefficient, log D of the compound at pH 7.4 after 24 hrs by HPLC analysis; type: physicochemical
[18] = system: Respiratory syncytial virus; assay: Antiviral activity against Respiratory syncytial virus infected in human HeLa cells assessed as inhibition of virus-induced cytopathicity; type: functional, organism-based; how it was run: as §1
Human respirovirus 3 = assay: Antiviral activity against parainfluenza virus 3 infected in African green monkey Vero cells assessed as inhibition of virus-induced cytopathicity; type: functional, organism-based; how it was run: as §1

CCN(CC)CCCC(C)Nc1ccnc2cc(Cl)ccc12 (stereo not drawn) [CHLOROQUINE PHOSPHATE]
Activity (DNA): Active
IC50 (HeLa): 30000 nM

Clc1ccc2c(NCCCNc3ccnc(Cl)n3)ccnc2c1
inhibition (Human betaherpesvirus 5 [1]): inactive
MCC [2]: > 100 µM
inhibition (Feline coronavirus): inactive
inhibition (Human alphaherpesvirus 3): inactive
inhibition (Sindbis virus): inactive
inhibition (Felid alphaherpesvirus 1): inactive
inhibition (Influenza A virus H3N2): inactive
inhibition (Human alphaherpesvirus 2): inactive
inhibition (Human alphaherpesvirus 1 [3]): inactive
CC50 [4]: > 100000 nM
inhibition (Human betaherpesvirus 5 [5]): inactive
solubility [6]: 0.6 µM (≈ 0.209 µg/mL)
inhibition (Influenza A virus): inactive
inhibition (Coxsackievirus B4 [7]): inactive
inhibition (Human alphaherpesvirus 1 [8]): inactive
Ratio CC50/IC50 [9]: >483
inhibition (Coxsackievirus B4 [10]): inactive
IC50 (Plasmodium falciparum [11]): 207 nM
solubility [12]: 1.01 µM (≈ 0.352 µg/mL)
IC50 (Plasmodium falciparum [13]): 270 nM
inhibition (Punta Toro virus): inactive
inhibition [14]: inactive
inhibition (Vaccinia virus): inactive
inhibition [15]: inactive
inhibition [16]: inactive
logD at 24 h [17]: 0.229
inhibition [18]: inactive
inhibition (Human respirovirus 3): inactive

Clc1ccc2c(NCCCNc3nccc(N4CCCC4)n3)ccnc2c1
inhibition (Human betaherpesvirus 5 [1]): inactive
MCC [2]: 100 µM
inhibition (Feline coronavirus): inactive
inhibition (Human alphaherpesvirus 3): inactive
inhibition (Sindbis virus): inactive
inhibition (Felid alphaherpesvirus 1): inactive
inhibition (Influenza A virus H3N2): inactive
inhibition (Human alphaherpesvirus 2): inactive
inhibition (Human alphaherpesvirus 1 [3]): inactive
CC50 [4]: 49000 nM
inhibition (Human betaherpesvirus 5 [5]): inactive
solubility [6]: 0.22 µM (≈ 0.0842 µg/mL)
inhibition (Influenza A virus): inactive
inhibition (Coxsackievirus B4 [7]): inactive
inhibition (Human alphaherpesvirus 1 [8]): inactive
Ratio CC50/IC50 [9]: 327
inhibition (Coxsackievirus B4 [10]): inactive
IC50 (Plasmodium falciparum [11]): 151 nM
solubility [12]: 1.25 µM (≈ 0.479 µg/mL)
IC50 (Plasmodium falciparum [13]): 28.7 nM
inhibition (Punta Toro virus): inactive
inhibition [14]: inactive
inhibition (Vaccinia virus): inactive
inhibition [15]: inactive
inhibition [16]: inactive
logD at 24 h [17]: 0.756
inhibition [18]: inactive
inhibition (Human respirovirus 3): inactive
